Most compounds without a hit are left out; they make up all but 4.8% or so of the library.
ALR inh – blocks human ALR sulfhydryl oxidase activity | inhibition, % (no concentration beside the values) | hit rate 3.8% among 290,000 | purified ALR, DTT oxidation, H2O2 HRP-luminol luminescence | P55789;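 active = mean replicate inhibition above about 79%, with every replicate also reaching it, limit read from the data; inconclusive = only one of the two criteria met; inactive = mean below limit and not every replicate reaching it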
NALP3 yeast inh – NALP3 inhibition in yeast. inhibition, % at 10 µM. hit rate 0.39% among 330,000. Yeast reconstituted NLRP3/ASC/caspase-1, beta-gal luminescence, 24 h. AID 2825;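 active = inhibition of 50% or more; inactive = inhibition below 50%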;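 also: plate controls were induced DMSO wells for no effect and uninduced yeast grown without galactose for full effect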
NALP1 inh – NALP1 inhibition; S. cerevisiae NALP1/ASC/caspase-1 growth, X-gal OD620, 72 h; hit rate 0.61% among 280,000; inhibition, % at 10 µM; AID 2071; in the data active = inhibition mostly above about 24%, no sharp cut-off; inactive = mostly below about 32%
ATG4B inh – inhibitors of human ATG4B cysteine protease | ATG4B cleavage of LC3-PLA2, NBD-HPC fluorescence, 1 h | inhibition, % at 8.33 µM | hit rate 0.51% among 340,000 | AID 504462; in the data active = inhibition above about 40%
Target sequence (Q9Y4P1 whole entry, looked up): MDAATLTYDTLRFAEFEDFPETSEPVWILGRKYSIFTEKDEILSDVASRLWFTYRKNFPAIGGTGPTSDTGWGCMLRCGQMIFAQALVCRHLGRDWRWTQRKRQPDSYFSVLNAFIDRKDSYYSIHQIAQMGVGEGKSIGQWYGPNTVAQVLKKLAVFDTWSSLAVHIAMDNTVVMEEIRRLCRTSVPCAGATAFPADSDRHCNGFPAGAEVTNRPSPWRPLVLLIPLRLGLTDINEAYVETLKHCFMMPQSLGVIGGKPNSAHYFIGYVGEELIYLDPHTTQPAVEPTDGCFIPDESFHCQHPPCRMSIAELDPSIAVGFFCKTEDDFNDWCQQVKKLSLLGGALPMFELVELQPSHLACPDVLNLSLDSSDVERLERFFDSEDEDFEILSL
Calb FLC – C. albicans growth modulation with fluconazole. C. albicans CaCi-2 (fluconazole-resistant clinical isolate) + fluconazole, Alamar Blue growth, 48 h. hit rate 0.57% among 300,000. growth inhibition, % (test concentration not listed);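 active = growth inhibition above about 58% in most replicates, limit read from the data, passing the limit was not always enough; inconclusive = exactly half the replicates above a set limit; inactive = most replicates below a set limit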;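 also: all wells also contain fluconazole at 8 µg/ml as a sub-toxic cotreatment; 0% = median of DMSO wells and 100% = median of geldanamycin control wells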
UCH37 inh – inhibitors of human deubiquitinating enzyme UCH37. AID 588478. hit rate 0.33% among 330,000. purified proteasome/UCH37, Ub-AMC cleavage fluorescence. inhibition, % (no concentration beside the values);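 active = mean inhibition over replicate wells above about 20%, limit read from the data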;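 also: 0% = compound-free wells with enzyme and 100% = wells lacking proteasome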
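system = Proteasome-associated human UCH37 deubiquitinase | amount = 0.15 nM proteasome as dispensed | medium = pH 7.4 Tris-HCl (50 mM) with ovalbumin, ATP-MgCl2, DTT | incubation = 30 min preincubation with enzyme, 25 min cleavage at room temperature | detection = AMC fluorescence 355/460 nm | read-out basis = percent inhibition | controls = no-proteasome and no-compound wells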
* = called active by the depositor; ? = inconclusive; . = not tested or not shown.

SMILES | ALR inh | NALP3 yeast inh | NALP1 inh | ATG4B inh | Calb FLC | UCH37 inh
C=CC(C)(C)c1c(O)c(CC=C(C)C)c(O)c2c(=O)c3ccc(O)c(O)c3oc12 | 12 | -4 | . | 18 | 84* | 3
Cc1cccc(OCC(=O)NCC(=O)NN=Cc2cccnc2)c1 | . | . | . | . | . | 0
COc1ccc2[nH]c(C(=O)O)c(CCNC(C)=O)c2c1 | . | 29 | -10 | -1 | 1 | -11
COCCCn1c(O)c(/C=C2/N=C(C#N)C(=Nc3ccc(C)cc3)O2)sc1=S | . | . | . | . | . | 12
Cc1ccccc1C=NNC(=O)CSc1nc2ccccc2o1 | . | . | . | . | . | -1
COc1cc(C=NNc2ccccn2)cc(OC)c1O | . | . | . | . | . | 11
COc1cc(/C=C/C(=O)OCC(=O)NCCC2=CCCCC2)ccc1O | 99* | 6 | -6 | -15 | -12 | 0
Cc1cc(C(=O)CSc2nc3ccccc3c(=O)[nH]2)c(C)n1C | 98* | 10 | 8 | -6 | 2 | 4
Cc1cccc(C)c1C(OCCN(C)C)C1CCCCC1 (configuration not stated) | -7 | 12 | 51* | 3 | -31 | 4
O=[N+]([O-])c1cccc(C=NN2CCN(Cc3ccccc3)CC2)c1 | . | . | . | . | . | 6
CN(C)C(=O)CSc1cnc2ccccc2n1 | -21 | 21 | 28* | -2 | -5 | 3
Oc1ccc(N=Cc2cc(Br)c(N3CCOCC3)o2)cc1 | 86* | 5 | 19 | 3 | -1 | 10
COC(=O)NN=Cc1cc(Cl)c(OCc2ccc(F)cc2)c(OC)c1 | . | . | . | . | . | 3
CCn1c(SCC(=O)N/N=C/C=C\c2ccco2)nc2ccccc21 | 32 | 3 | 26 | 5 | 7 | .
O=[N+]([O-])c1cnccc1Nc1ccccc1 | -6 | 7 | 33* | -3 | 9 | 7
CCC(OC(=O)C1=Cc2ccccc2OC1)C(=O)NCc1ccco1 (configuration not stated) | . | 33 | 33* | 2 | -21 | -16
O=C(NN=Cc1cc([N+](=O)[O-])ccc1O)C1CCCCC1 | . | . | . | . | . | 11
COC(=O)c1cc(Br)c(=O)n(CCc2ccc(O)cc2)c1 | 90* | 2 | -4 | -6 | 21 | -3
CC(=O)N1CCC(=NNC(=O)c2cc3ccccc3cc2O)CC1 | 44 | 2 | 9 | 1 | 82* | -6
CCN1C(=O)C(CC(=O)Nc2cccc(C(C)=O)c2)SC1=Nc1ccccn1 (configuration not stated) | . | . | . | . | . | 1
CN(C)c1ccc(/C=N/NC(=O)Cn2nnc3ccccc32)cc1 | 99* | 7 | 13 | -8 | -7 | .
COc1ccc(-c2nn(-c3ccccc3)cc2C=Nn2cnnc2)cc1OC | . | . | . | . | . | 0
COc1ccccc1C=Nn1nnnc1N | . | . | . | . | . | -4
CC(C)(C)C(=O)NC(=S)NNC(=O)c1ccc(-c2ccccc2)cc1 | 40 | 44 | 6 | -8 | 98* | -11
CN(CCCNC(=O)C1CCC(=O)N1Cc1ccccc1Cl)c1ccccc1 (configuration not stated) | 98* | 7 | 22 | -3 | 4 | 1
SMILES | ALR inh | NALP3 yeast inh | NALP1 inh | ATG4B inh | Calb FLC | UCH37 inh
N#Cc1ccc(CSc2ccc(S(=O)(=O)N3CCCC3)cn2)cc1 | 93* | 9 | . | -2 | . | 3
CC(C)COc1ccc(C(=O)NN=Cc2ccoc2)cc1 | . | . | . | . | . | 1
CN(C)c1ccc(C=NNC(=S)NCc2ccccc2)cc1 | . | . | . | . | . | -125
CCOc1cc(C=NNC(=O)c2ccncc2)ccc1OC(=O)c1ccc([N+](=O)[O-])cc1 | . | . | . | . | . | 2
COc1cccc(NC(=O)CSc2nccn2-c2cccc(OC)c2)c1 | 98* | 7 | 10 | -3 | -7 | 3
COc1cc(C(C)=NN2CCOCC2)cc(OC)c1OC | . | . | . | . | . | 4
Nn1c(Cc2cccc3ccccc23)nnc1SCc1ccccc1Cl | 87* | 19 | 14 | -3 | 6 | -3
O=[N+]([O-])c1ccc(O)c(C=NNC(=S)Nc2ccc(Cl)cc2Cl)c1 | . | . | . | . | . | 2
CC1(C)C[C@H](O)[C@]2(CO)CC[C@]3(C)C(=CCC4[C@@]5(C)CC[C@H](O)C(C)(C)C5CC[C@]43C)[C@@H]2C1 (some centres not stated) | . | 41 | . | 1 | . | 4
O=C(CN1C(=O)NC2(CCCC2)C1=O)Nc1cc(Cl)ccc1N1CCCC1 | 87* | 13 | 20 | 7 | 0 | 4
OC(COc1ccc(F)cc1Cl)CN1CCC(Cc2ccccc2)CC1 (configuration not stated) | 2 | 47 | 42* | 0 | 16 | 6
C=CCn1c(SCc2c(F)c(F)c(F)c(F)c2F)nc(O)cc1=O | 99* | -5 | 7 | -1 | 53 | -1
N/C(=N\O)c1ccccc1N1CCCCC1 | 90* | 4 | 4 | 1 | -2 | .
